Measurements from article PMC4966677 (ACS infectious diseases, 2015).
“And” between values parts separate entries of the source, which are not always exact repeats. Equal values may be shown once.

Columns and labels:
M. tuberculosis H37Rv = test: Microplate Alamar Blue assay; type: cell-based, Mycobacterium tuberculosis; conditions: for In vitro anti-Mtb activity MABA-MIC H37Rv: Minimum Inhibitory Concentration, strain H37Rv; for Activity in standard MIC assay (in words): strain not given
M. tuberculosis Erdman = test: Microplate Alamar Blue assay; type: cell-based, Mycobacterium tuberculosis; conditions: Minimum Inhibitory Concentration, strain Erdman
Mtb-infected macrophages = test: Growth inhibition of Mtb in IFN-γ-activated J774 macrophages; type: cell-based, Mycobacterium tuberculosis; conditions: read-out: In vitro anti-Mtb activity, Mtb-infected macrophages (IC90); IC90 in macrophages activated with γ-interferon
[1] = Oral pharmacokinetics in guinea pig plasma; type: in vivo; conditions: for AUCALL / CMAX / Clearance / Half-life / TMAX / VD (Volume of distribution): oral; for Oral bioavailability (in words): guinea pigs, oral dosing
[2] = Tolerability in guinea pigs during the efficacy study; type: in vivo, guinea pig; conditions: L01-Z08 20 mg/kg and L335-M34 50 mg/kg once daily alone or in combination for 6 weeks
[3] = test system: Human PTP panel: PTP1B, TC-PTP, SHP1, SHP2, FAp1, Lyp, Meg2, HePTP, laforin, VHX, VHR, LMWPTP, Cdc14A, PTPα, LAR, CD45, PTPRG; test: Human PTP panel selectivity, pNPP assay; type: biochemical
Outline: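 Each PTP expressed in and purified from E. coli, used at 5 nM final. The reaction is started by adding enzyme to pNPP, set at that PTP's Km, plus varying test compound concentrations. It is stopped after 15 min with 5N NaOH. p-Nitrophenol is read at 405 nm, corrected with a no-enzyme control. IC50 is fit to AI/A0 = IC50/(IC50+[I]).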

Mtb H37Rv = test: Chronic TB infection model in guinea pigs, lung CFU; type: in vivo; conditions: added to the standard regimen HRZ, guinea pig lungs, after 6 weeks of treatment
mPTPA = mPTPA (Mycobacterium tuberculosis, UniProt P9WIA1)
mPTPB = mPTPB (Mycobacterium tuberculosis, UniProt I6WXK4)
[4] = guinea pig, Co-admin: L335M34 50 mg/kg and L01Z08 20 mg/kg together
[5] = guinea pig, Single (given alone), L335M34 50 mg/kg, L01Z08 20 mg/kg

Sequence of mPTPA (P9WIA1 whole entry): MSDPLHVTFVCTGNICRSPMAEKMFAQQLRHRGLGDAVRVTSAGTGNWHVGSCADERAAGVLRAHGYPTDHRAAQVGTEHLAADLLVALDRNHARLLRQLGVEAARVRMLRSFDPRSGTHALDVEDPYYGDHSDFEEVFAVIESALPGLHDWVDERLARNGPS
Sequence of mPTPB (I6WXK4 whole entry, looked up): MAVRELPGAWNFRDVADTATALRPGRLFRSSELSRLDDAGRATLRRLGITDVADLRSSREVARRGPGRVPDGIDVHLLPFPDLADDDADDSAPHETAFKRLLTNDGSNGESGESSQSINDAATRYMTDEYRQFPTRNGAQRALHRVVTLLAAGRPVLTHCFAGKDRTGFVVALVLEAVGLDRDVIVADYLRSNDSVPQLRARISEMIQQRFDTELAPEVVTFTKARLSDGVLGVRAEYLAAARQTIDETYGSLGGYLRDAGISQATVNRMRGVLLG

| Compound | In vitro anti-Mtb activity MABA-MIC H37Rv (M. tuberculosis H37Rv) | Activity in standard MIC assay (in words) (M. tuberculosis H37Rv) | In vitro anti-Mtb activity MABA-MIC Erdman (M. tuberculosis Erdman) | IC90 (Mtb-infected macrophages) | AUCALL [1, 4] | CMAX [1, 4] | Clearance [1, 4] | Half-life [1, 4] | TMAX [1, 4] | VD (Volume of distribution) [1, 4] | AUCALL [1, 5] | CMAX [1, 5] | Clearance [1, 5] | Half-life [1, 5] | TMAX [1, 5] | VD (Volume of distribution) [1, 5] | Oral bioavailability (in words) [1] | Signs of toxicity [2] | other results |
| --- | --- | --- | --- | --- | --- | --- | --- | --- | --- | --- | --- | --- | --- | --- | --- | --- | --- | --- | --- |
| O=C(O)c1cc2c(C#Cc3cccc(C(F)(F)F)c3)c(-c3ccccc3)oc2cc1O [Compound L01-Z08] | >10 >10 uM | inactive | >10 >10 uM | < 5000 nM | 28161.76 ng·h/mL | 3059.668 ng/mL | 701.564 mL/h/kg | 6.141 h | 1.587 h | 6215.132 | 13166.89 ng·h/mL | 1870.43 ng/mL | 1518.474 mL/h/kg | 5.512 h | 1.587 h | 12074.939 | good oral bioavailability | no overt signs of toxicity | – |
| Cc1c(Br)cc(NC(=O)CS(=O)(=O)O)cc1Br [Compound L335-M34] | >10 >10 uM | devoid of activity | >10 >10 uM | 1380 nM | 52752.61 ng·h/mL | 7064.956 ng/mL | 950.034 mL/h/kg | 4.16 h | 2.5 h | 5702.19 | 54406.61 ng·h/mL | 5142.47 ng/mL | 917.462 mL/h/kg | 5.197 h | 2.5 h | 6878.467 | good oral bioavailability | no overt signs of toxicity | Activity against a panel of human PTPs ([3]; at concentrations below 3 μM): no significant activity; Fold selectivity vs. PTP panel ([3]; panel of 17 human PTPs): >20 fold; Time plasma concentration stays 10-fold in excess of biochemical IC50 ([1]; guinea pig, single oral dose, L335-M34 50 mg/kg, L01-Z08 20 mg/kg): 12–14 hours and 12–24 hours; Further reduction of mean lung CFU relative to HRZ (Mtb H37Rv): 0.17 log10; Mode of mPTPA inhibition (mPTPA): reversible and competitive inhibitor; IC50 (mPTPA; read-out: Biochemical potency against target (IC50, nM) mPTPA, pH 7): 160 nM; Ki (mPTPA; read-out: Ki for mPTPA): 56 ± 2 nM; Activity against mPTPB (mPTPB): no significant activity; Fold selectivity vs. mPTPA/B (mPTPA inhibitor over mPTPB) (mPTPB): >20 fold; IC50 (mPTPB; read-out: Biochemical potency against target (IC50, nM) mPTPB, pH 7): > 3200 nM |
